In brackets after ≈: the same amount, converted by molar mass. Peptide text beside a SMILES is read from it.
Experiments:
Pseudomonas aeruginosa = test: Antimicrobial activity against Pseudomonas aeruginosa PAO1; format: functional
Procedure, shortened: (§1)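 MICs were determined by standard methods on the gram-negative strains and on S. aureus strains 6538p (methicillin-sensitive) and BBA-41 (methicillin-resistant). Peptides had acetylated N termini and amidated C termini, and were purified by RP-HPLC. Reported as the range of values seen in at least three independent experiments.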

[1] = Selectivity index, Ratio of MIC for Staphylococcus aureus 6538p to fraction of human erythrocyte hemolysis at 64 uM; format: functional
Homo sapiens = species: Homo sapiens; test: Hemolysis of human erythrocyte at 64 uM; format: ADME
Procedure, shortened: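 Peptide (64 μM) was incubated with a 1% suspension of fresh human erythrocytes at 37°C for 1 h. Released hemoglobin was measured and expressed relative to cells lysed with 1% Triton X-100. Values are means of multiple independent experiments.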

Staphylococcus aureus [2] = test: Antimicrobial activity against Staphylococcus aureus BBA-41; format: functional; procedure, shortened: as §1
[3] = Selectivity index, Ratio of MIC for Escherichia coli BL21 to fraction of human erythrocyte hemolysis at 64 uM; format: functional
[4] = tested on: Staphylococcus epidermidis; test: Antimicrobial activity against Staphylococcus epidermidis; format: functional
Staphylococcus aureus [5] = test: Antimicrobial activity against Staphylococcus aureus 6538p; format: functional; procedure, shortened: as §1
Escherichia coli = test: Antimicrobial activity against Escherichia coli BL21; format: functional; procedure, shortened: as §1
[6] = Selectivity index, Ratio of MIC for Staphylococcus epidermidis to fraction of human erythrocyte hemolysis at 64 uM; format: functional
RAW264.7 [7] = test: Cytotoxicity against mouse RAW264.7 cell assessed as survival rate; format: functional; set-up: concentration or dose not given beside the values
Procedure, shortened: (§2)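 Cultured murine macrophages were exposed to peptide at a final concentration of 30 μM or 10 μM, depending on the peptide. Viability was read by MTT conversion to formazan. Results are percent survival versus buffer-treated controls, as mean and standard error of the mean of at least three independent experiments.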

J774.A1 [8] = test: Cytotoxicity against mouse […] cell assessed as survival rate; format: functional; set-up: concentration or dose not given beside the values; procedure, shortened: as §2
[9] = Selectivity index, Ratio of MIC for Pseudomonas aeruginosa PAO1 to fraction of human erythrocyte hemolysis at 64 uM; format: functional
J774.A1 [10] = test: Cytotoxicity against mouse […] cell assessed as survival rate at 10 uM; format: functional; procedure, shortened: as §2
RAW264.7 [11] = test: Cytotoxicity against mouse RAW264.7 cell assessed as survival rate at 10 uM; format: functional; procedure, shortened: as §2

Compound: CC[C@H](C)[C@H](NC(=O)[C@H](CCCCN)NC(=O)[C@H](CCCCN)NC(=O)[C@H](Cc1ccccc1)NC(=O)[C@H](CCCCN)NC(=O)[C@H](CCCCN)NC(=O)[C@H](Cc1c[nH]c2ccccc12)NC(=O)[C@H](CCCCN)NC(C)=O)C(=O)NCC(=O)N[C@@H](C)C(=O)N[C@H](C(=O)N[C@@H](CC(C)C)C(=O)N[C@@H](CCCCN)C(=O)N[C@@H](CCCCN)C(=O)N[C@@H](CC(C)C)C(N)=O)C(C)C (Ac-KWKKFKKIGAVLKKL-NH2)
- MIC (Pseudomonas aeruginosa): 1 µM (≈ 1.86 µg/mL)
- Selectivity Index [1]: <0.5
- Hemolysis (Homo sapiens): 3%
- MIC (Staphylococcus aureus [2]): > 16 µM
- Selectivity Index [3]: 16.7
- MIC [4]: 0.5 µM (≈ 0.928 µg/mL)
- MIC (Staphylococcus aureus [5]): > 16 µM
- MIC (Escherichia coli): 1 µM (≈ 1.86 µg/mL)
- Selectivity Index [6]: 68
- Activity (RAW264.7 [7]): 104%
- Activity (J774.A1 [8]): 94%
- Selectivity Index [9]: 8.3

Compound: CC[C@H](C)[C@H](NC(=O)[C@H](CCCCN)NC(=O)[C@H](CCCCN)NC(=O)[C@H](Cc1ccccc1)NC(=O)[C@H](CCCCN)NC(=O)[C@H](CCCCN)NC(=O)[C@H](Cc1c[nH]c2ccccc12)NC(=O)[C@H](CCCCN)NC(C)=O)C(=O)NCC(=O)N[C@@H](C)C(=O)N[C@H](C(=O)N[C@@H](CC(C)C)C(=O)N[C@@H](CCCCN)C(=O)N[C@H](C(=O)N[C@@H](CC(C)C)C(N)=O)C(C)C)C(C)C (Ac-KWKKFKKIGAVLKVL-NH2)
- MIC (Pseudomonas aeruginosa): 0.5 µM (≈ 0.914 µg/mL)
- Selectivity Index [1]: 0.3
- Hemolysis (Homo sapiens): 21%
- MIC (Staphylococcus aureus [2]): > 16 µM
- Selectivity Index [3]: 9.5
- MIC [4]: 0.5 µM (≈ 0.914 µg/mL)
- MIC (Staphylococcus aureus [5]): 16 µM (≈ 29.2 µg/mL)
- MIC (Escherichia coli): 0.25 µM (≈ 0.457 µg/mL)
- Selectivity Index [6]: 9.5
- Activity (RAW264.7 [7]): 73%
- Activity (J774.A1 [8]): 81%
- Selectivity Index [9]: 4.8

Compound: CC[C@H](C)[C@H](NC(=O)[C@H](CCCCN)NC(=O)[C@H](CCCCN)NC(=O)[C@H](Cc1ccccc1)NC(=O)[C@H](CCCCN)NC(=O)[C@H](CCCCN)NC(=O)[C@H](Cc1c[nH]c2ccccc12)NC(=O)[C@H](CCCCN)NC(C)=O)C(=O)NCC(=O)N[C@@H](CCCCN)C(=O)N[C@H](C(=O)N[C@@H](CC(C)C)C(=O)N[C@@H](CCCCN)C(=O)N[C@H](C(=O)N[C@@H](CC(C)C)C(N)=O)C(C)C)C(C)C (Ac-KWKKFKKIGKVLKVL-NH2)
- MIC (Pseudomonas aeruginosa): 0.5 µM (≈ 0.942 µg/mL)
- Selectivity Index [1]: 0.7
- Hemolysis (Homo sapiens): 9%
- MIC (Staphylococcus aureus [2]): > 16 µM
- Selectivity Index [3]: 22
- MIC [4]: 0.25 µM (≈ 0.471 µg/mL)
- MIC (Staphylococcus aureus [5]): 16 µM (≈ 30.2 µg/mL)
- MIC (Escherichia coli): 0.5 µM (≈ 0.942 µg/mL)
- Selectivity Index [6]: 44
- Activity (RAW264.7 [7]): 86%
- Activity (J774.A1 [8]): 88%
- Selectivity Index [9]: 11

Compound: CC[C@H](C)[C@H](NC(=O)[C@H](CCCCN)NC(=O)[C@H](CCCCN)NC(=O)[C@H](Cc1ccccc1)NC(=O)[C@H](CC(C)C)NC(=O)[C@H](CCCCN)NC(=O)[C@H](Cc1c[nH]c2ccccc12)NC(=O)[C@H](CCCCN)NC(C)=O)C(=O)NCC(=O)N[C@@H](C)C(=O)N[C@H](C(=O)N[C@@H](CC(C)C)C(=O)N[C@@H](CCCCN)C(=O)N[C@@H](CCCCN)C(=O)N[C@@H](CC(C)C)C(N)=O)C(C)C (Ac-KWKLFKKIGAVLKKL-NH2)
- MIC (Pseudomonas aeruginosa): 2 µM (≈ 3.68 µg/mL)
- Selectivity Index [1]: 3
- Hemolysis (Homo sapiens): 4%
- MIC (Staphylococcus aureus [2]): 8 µM (≈ 14.7 µg/mL)
- Selectivity Index [3]: 6.25
- MIC [4]: 0.25 µM (≈ 0.46 µg/mL)
- MIC (Staphylococcus aureus [5]): 4 µM (≈ 7.37 µg/mL)
- MIC (Escherichia coli): 1 µM (≈ 1.84 µg/mL)
- Selectivity Index [6]: 48
- Activity (RAW264.7 [7]): 88%
- Activity (J774.A1 [8]): 74%
- Selectivity Index [9]: 6.25

Compound: CC[C@H](C)[C@H](NC(=O)[C@H](CCCCN)NC(=O)[C@H](CCCCN)NC(=O)[C@H](Cc1ccccc1)NC(=O)[C@H](CC(C)C)NC(=O)[C@H](CCCCN)NC(=O)[C@H](Cc1c[nH]c2ccccc12)NC(=O)[C@H](CCCCN)NC(C)=O)C(=O)NCC(=O)N[C@@H](C)C(=O)N[C@H](C(=O)N[C@@H](CC(C)C)C(=O)N[C@@H](CCCCN)C(=O)N[C@H](C(=O)N[C@@H](CC(C)C)C(N)=O)C(C)C)C(C)C (Ac-KWKLFKKIGAVLKVL-NH2)
- MIC (Pseudomonas aeruginosa): 2 µM (≈ 3.62 µg/mL)
- Activity (J774.A1 [10]): 16%
- Selectivity Index [1]: 1.1
- Hemolysis (Homo sapiens): 45%
- MIC (Staphylococcus aureus [2]): 1 µM (≈ 1.81 µg/mL)
- Selectivity Index [3]: 2.2
- MIC [4]: 0.5 µM (≈ 0.906 µg/mL)
- MIC (Staphylococcus aureus [5]): 0.5 µM (≈ 0.906 µg/mL)
- Activity (RAW264.7 [11]): 21%
- MIC (Escherichia coli): 0.5 µM (≈ 0.906 µg/mL)
- Selectivity Index [6]: 2.2
- Selectivity Index [9]: 0.56

Compound: CC[C@H](C)[C@H](NC(=O)[C@H](CCCCN)NC(=O)[C@H](CCCCN)NC(=O)[C@H](Cc1ccccc1)NC(=O)[C@H](CC(C)C)NC(=O)[C@H](CCCCN)NC(=O)[C@H](Cc1c[nH]c2ccccc12)NC(=O)[C@H](CCCCN)NC(C)=O)C(=O)NCC(=O)N[C@@H](CCCCN)C(=O)N[C@H](C(=O)N[C@@H](CC(C)C)C(=O)N[C@@H](CCCCN)C(=O)N[C@@H](CCCCN)C(=O)N[C@@H](CC(C)C)C(N)=O)C(C)C (Ac-KWKLFKKIGKVLKKL-NH2)
- MIC (Pseudomonas aeruginosa): 1 µM (≈ 1.9 µg/mL)
- Selectivity Index [1]: 1.5
- Hemolysis (Homo sapiens): 8%
- MIC (Staphylococcus aureus [2]): 16 µM (≈ 30.4 µg/mL)
- Selectivity Index [3]: 12.5
- MIC [4]: 0.25 µM (≈ 0.475 µg/mL)
- MIC (Staphylococcus aureus [5]): 4 µM (≈ 7.59 µg/mL)
- MIC (Escherichia coli): 1 µM (≈ 1.9 µg/mL)
- Selectivity Index [6]: 50
- Activity (RAW264.7 [7]): 57%
- Activity (J774.A1 [8]): 45%
- Selectivity Index [9]: 6.25

Compound: CC[C@H](C)[C@H](NC(=O)[C@H](CCCCN)NC(=O)[C@H](CCCCN)NC(=O)[C@H](Cc1ccccc1)NC(=O)[C@H](CC(C)C)NC(=O)[C@H](CCCCN)NC(=O)[C@H](Cc1c[nH]c2ccccc12)NC(=O)[C@H](CCCCN)NC(C)=O)C(=O)NCC(=O)N[C@@H](CCCCN)C(=O)N[C@H](C(=O)N[C@@H](CC(C)C)C(=O)N[C@@H](CCCCN)C(=O)N[C@H](C(=O)N[C@@H](CC(C)C)C(N)=O)C(C)C)C(C)C (Ac-KWKLFKKIGKVLKVL-NH2)
- MIC (Pseudomonas aeruginosa): 1 µM (≈ 1.87 µg/mL)
- Selectivity Index [1]: 0.8
- Hemolysis (Homo sapiens): 67%
- MIC (Staphylococcus aureus [2]): 4 µM (≈ 7.48 µg/mL)
- Selectivity Index [3]: 1.5
- MIC [4]: 0.5 µM (≈ 0.935 µg/mL)
- MIC (Staphylococcus aureus [5]): 1 µM (≈ 1.87 µg/mL)
- MIC (Escherichia coli): 0.5 µM (≈ 0.935 µg/mL)
- Selectivity Index [6]: 3
- Activity (RAW264.7 [7]): 56%
- Activity (J774.A1 [8]): 43%
- Selectivity Index [9]: 0.4

— ChEMBL document CHEMBL1275574, “Lysine-enriched cecropin-mellitin antimicrobial peptides with enhanced selectivity” (Antimicrob Agents Chemother, 2008)
